Series [1] deals with Cytochrome P450 2D6 (Homo sapiens, UniProt P10635). The series is described as follows: Inhibition of CYP2D6 (unknown origin). Type of series: ADME.
Series [2] has as its system Plasma. The series is described as follows: Stability in human plasma. Format: ADME, cell-free.
In series [3] the target is Cytochrome P450 2C9 (Homo sapiens, UniProt P11712). The series can be described thus: Inhibition of CYP2C9 (unknown origin). Format: ADME.
Series [4] can be described thus: Intrinsic clearance in rat. Format: ADME, organism-based. The conditions noted are these: in vivo.
Series [5] has as its system Plasma. The series can be described thus: Stability in rat plasma. Format: ADME, cell-free.
For series [6], the target named is T1, Metabotropic glutamate receptor 1 (Homo sapiens, UniProt Q13255). The series is described as follows: Positive allosteric modulatory activity at human mGlu1 receptor expressed in wild type T-Rex293 cells assessed as increase in glutamate-induced calcium mobilization pre-incubated for 2.5 mins before glutamate stimulation for 1 min. Format: functional, cell-based. An outline of the steps: (§1)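 Tetracycline-inducible human mGlu1 WT T-REx-293 cells were induced overnight with 50 ng/mL tetracycline in dialyzed-FBS medium. Cells were loaded with 1.15 μM Fluo-4 AM in HBSS/20 mM HEPES/2.5 mM probenecid for 45 min at 37 °C. Compounds (half-log series in DMSO) were added for 2.5 min, then an EC20 of glutamate for 1 min. Calcium flux was read on Flexstation; ECmax glutamate served as reference. n=3 in triplicate.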
On the technique in general: Calcium flux is commonly read through the fluorescence of an indicator in the cells.
Target sequence in this assay (Q13255 whole entry): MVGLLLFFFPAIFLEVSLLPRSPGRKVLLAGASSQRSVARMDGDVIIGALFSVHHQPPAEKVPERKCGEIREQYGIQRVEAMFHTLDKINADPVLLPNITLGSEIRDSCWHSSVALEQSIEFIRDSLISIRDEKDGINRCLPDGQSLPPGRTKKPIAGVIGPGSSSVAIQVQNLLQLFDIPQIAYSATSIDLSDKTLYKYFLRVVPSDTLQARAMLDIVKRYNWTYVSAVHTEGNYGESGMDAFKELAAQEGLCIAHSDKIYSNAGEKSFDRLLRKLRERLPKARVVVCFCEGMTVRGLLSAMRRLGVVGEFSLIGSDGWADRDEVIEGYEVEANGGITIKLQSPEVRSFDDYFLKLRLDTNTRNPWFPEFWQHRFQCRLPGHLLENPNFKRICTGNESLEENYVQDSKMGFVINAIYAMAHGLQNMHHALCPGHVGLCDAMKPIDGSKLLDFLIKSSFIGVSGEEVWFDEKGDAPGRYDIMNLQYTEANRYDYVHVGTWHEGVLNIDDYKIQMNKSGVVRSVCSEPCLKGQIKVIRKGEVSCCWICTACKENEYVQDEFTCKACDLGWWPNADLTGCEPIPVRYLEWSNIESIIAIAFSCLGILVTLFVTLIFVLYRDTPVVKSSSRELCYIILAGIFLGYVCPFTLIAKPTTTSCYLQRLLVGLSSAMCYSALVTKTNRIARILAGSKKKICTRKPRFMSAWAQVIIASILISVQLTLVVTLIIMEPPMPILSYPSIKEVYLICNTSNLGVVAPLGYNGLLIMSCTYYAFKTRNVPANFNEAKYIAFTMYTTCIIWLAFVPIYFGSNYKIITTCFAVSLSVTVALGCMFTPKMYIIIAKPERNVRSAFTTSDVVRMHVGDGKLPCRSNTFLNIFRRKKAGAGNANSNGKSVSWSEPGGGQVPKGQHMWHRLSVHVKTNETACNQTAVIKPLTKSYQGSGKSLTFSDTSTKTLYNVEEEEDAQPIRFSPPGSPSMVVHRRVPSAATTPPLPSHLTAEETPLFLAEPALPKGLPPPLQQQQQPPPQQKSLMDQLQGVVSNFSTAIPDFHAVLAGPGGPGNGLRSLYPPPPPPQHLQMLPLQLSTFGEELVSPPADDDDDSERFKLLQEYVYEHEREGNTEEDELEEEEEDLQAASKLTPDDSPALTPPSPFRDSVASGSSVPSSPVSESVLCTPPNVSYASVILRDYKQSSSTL

Series [7] in a line: Intrinsic clearance in human. Type of series: ADME, organism-based. The conditions noted are these: in vivo.
Series [8] concerns the target T1, Metabotropic glutamate receptor 1. The series can be described thus: Positive allosteric modulatory activity at human mGlu1 receptor expressed in wild type T-Rex293 cells assessed as increase in glutamate-induced calcium mobilization pre-incubated for 2.5 mins before glutamate stimulation for 1 min relative to glutamate alone. Format: functional, cell-based. An outline of the steps: as §1
Target sequence in this assay (Q13255 19-1194 limits assumed): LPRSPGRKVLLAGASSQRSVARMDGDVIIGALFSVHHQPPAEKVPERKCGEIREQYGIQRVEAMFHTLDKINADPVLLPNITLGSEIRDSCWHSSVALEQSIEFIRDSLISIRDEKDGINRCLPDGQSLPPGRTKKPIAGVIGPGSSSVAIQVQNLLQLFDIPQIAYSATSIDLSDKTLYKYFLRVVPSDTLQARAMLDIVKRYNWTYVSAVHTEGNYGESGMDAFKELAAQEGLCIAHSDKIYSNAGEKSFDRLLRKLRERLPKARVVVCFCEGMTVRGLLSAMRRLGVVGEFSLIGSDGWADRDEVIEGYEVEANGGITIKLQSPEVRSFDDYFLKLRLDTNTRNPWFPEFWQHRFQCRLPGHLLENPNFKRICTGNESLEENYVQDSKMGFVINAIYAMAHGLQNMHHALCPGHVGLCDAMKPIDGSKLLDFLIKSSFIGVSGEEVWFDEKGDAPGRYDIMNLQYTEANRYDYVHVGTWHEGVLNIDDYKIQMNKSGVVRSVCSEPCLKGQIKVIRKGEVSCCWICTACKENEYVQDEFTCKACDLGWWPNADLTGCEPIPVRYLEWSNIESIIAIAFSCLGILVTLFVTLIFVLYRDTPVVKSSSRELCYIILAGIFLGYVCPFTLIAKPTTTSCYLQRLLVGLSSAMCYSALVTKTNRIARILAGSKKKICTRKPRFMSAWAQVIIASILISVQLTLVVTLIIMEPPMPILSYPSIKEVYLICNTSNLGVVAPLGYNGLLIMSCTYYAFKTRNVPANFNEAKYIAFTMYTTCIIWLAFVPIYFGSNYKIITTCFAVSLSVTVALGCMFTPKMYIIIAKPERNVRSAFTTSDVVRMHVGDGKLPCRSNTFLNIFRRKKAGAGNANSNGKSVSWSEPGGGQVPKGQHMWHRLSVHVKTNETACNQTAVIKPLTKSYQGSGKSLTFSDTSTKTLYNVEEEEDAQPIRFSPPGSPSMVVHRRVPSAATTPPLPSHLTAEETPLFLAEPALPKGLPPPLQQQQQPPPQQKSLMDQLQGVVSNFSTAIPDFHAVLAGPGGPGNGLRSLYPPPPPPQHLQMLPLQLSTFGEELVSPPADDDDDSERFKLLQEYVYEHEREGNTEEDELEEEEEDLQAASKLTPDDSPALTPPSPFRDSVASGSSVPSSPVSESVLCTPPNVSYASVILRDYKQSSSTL

Series [9] has as its target Cytochrome P450 3A4 (Homo sapiens, UniProt P08684). The series is described as follows: Inhibition of […] (unknown origin). Type of series: ADME.
The target of series [10] is T2, Cytochrome P450 1A2 (Homo sapiens, UniProt P05177).
T2 sequence (P05177 whole entry): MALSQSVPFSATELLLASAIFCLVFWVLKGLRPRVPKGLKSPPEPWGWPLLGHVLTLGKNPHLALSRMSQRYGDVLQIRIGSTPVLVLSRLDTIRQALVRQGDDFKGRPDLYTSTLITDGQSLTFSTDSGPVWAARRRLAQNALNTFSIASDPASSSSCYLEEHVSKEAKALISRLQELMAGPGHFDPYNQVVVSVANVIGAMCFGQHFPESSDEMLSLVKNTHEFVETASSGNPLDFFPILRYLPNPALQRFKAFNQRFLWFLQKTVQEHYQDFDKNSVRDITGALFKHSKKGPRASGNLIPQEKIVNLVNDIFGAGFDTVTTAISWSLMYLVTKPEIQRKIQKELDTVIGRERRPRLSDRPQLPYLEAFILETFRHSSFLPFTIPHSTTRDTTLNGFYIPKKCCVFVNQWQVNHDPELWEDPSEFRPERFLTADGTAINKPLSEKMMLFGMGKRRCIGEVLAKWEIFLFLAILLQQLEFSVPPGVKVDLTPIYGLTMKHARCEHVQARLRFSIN
The series is described as follows: Inhibition of CYP1A2 (unknown origin). Format: ADME.

For series [11], the system named is Brain. The series can be described thus: Drug uptake in rat brain. Format: ADME, tissue-based. As to conditions: in vivo; call rule not given here.
Series [12] is described as follows: Ratio of drug level in brain to plasma in rat. Type of series: ADME.
A short description of series [13]: Fraction unbound in human plasma. Type of series: ADME, cell-free.
Series [14] can be described thus: Plasma protein binding in human. Format: ADME, cell-free.
Series [15] is filed under the species Rattus norvegicus. The series can be described thus: Half life in rat. Type of series: ADME, organism-based. As to conditions: in vivo.
A short description of series [16]: Protein binding in rat brain. Type of series: ADME, tissue-based. As to conditions: read-out: PB.
Series [17] concerns Liver microsome. The series can be described thus: Stability in rat liver microsomes. Format: ADME.
The subject of series [18] is Liver microsome. The series is described as follows: Stability in human liver microsomes. Type of series: ADME. (In general: Liver microsomes are a subcellular fraction often used to study metabolism.)
Series [19] concerns Plasma. The series can be described thus: Drug uptake in rat plasma. Type of series: ADME.
Series [20] deals with Metabotropic glutamate receptor 4 (Homo sapiens, UniProt Q14833). The series is described as follows: Positive allosteric modulatory activity at human mGlu4 receptor expressed in wild type T-Rex293 cells assessed as increase in glutamate-induced calcium mobilization pre-incubated for 2.5 mins before glutamate stimulation for 1 min. Type of series: functional, cell-based.
Series [21] can be described thus: Mean residence time in rat. The conditions noted are these: in vivo. Format: ADME, organism-based.
For series [22], the species on record is Rattus norvegicus. The series can be described thus: Volume of distribution in rat. As to conditions: in vivo. Type of series: ADME, organism-based.

Sequence of Cytochrome P450 2D6 (P10635 whole entry): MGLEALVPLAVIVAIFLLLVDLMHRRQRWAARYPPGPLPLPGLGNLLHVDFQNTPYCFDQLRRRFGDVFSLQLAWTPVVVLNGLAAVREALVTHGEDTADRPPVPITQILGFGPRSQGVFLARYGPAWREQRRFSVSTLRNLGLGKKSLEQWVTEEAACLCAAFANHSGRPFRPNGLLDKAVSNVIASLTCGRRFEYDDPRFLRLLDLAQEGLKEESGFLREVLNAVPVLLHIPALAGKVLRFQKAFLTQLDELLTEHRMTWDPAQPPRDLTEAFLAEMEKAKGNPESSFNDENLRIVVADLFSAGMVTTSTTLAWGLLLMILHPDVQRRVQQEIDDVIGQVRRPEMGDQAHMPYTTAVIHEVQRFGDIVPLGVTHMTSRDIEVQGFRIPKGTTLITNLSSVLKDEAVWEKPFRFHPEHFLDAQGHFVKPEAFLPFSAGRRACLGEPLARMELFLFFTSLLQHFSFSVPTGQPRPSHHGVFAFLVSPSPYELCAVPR
Sequence of Cytochrome P450 3A4 (P08684 whole entry): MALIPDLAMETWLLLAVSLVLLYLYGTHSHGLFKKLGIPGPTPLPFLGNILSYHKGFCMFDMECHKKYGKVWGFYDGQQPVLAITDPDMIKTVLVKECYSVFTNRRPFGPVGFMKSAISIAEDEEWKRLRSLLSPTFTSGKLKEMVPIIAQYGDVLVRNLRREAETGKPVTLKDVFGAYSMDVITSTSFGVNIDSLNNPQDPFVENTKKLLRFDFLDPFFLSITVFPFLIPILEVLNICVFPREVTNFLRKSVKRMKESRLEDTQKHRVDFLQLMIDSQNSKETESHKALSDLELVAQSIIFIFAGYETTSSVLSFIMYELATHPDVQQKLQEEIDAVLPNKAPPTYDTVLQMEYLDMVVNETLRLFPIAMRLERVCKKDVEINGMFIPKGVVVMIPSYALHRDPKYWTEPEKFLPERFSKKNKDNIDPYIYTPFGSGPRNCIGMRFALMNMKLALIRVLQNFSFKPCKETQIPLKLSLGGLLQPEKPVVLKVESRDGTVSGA
Sequence of Cytochrome P450 2C9 (P11712 whole entry): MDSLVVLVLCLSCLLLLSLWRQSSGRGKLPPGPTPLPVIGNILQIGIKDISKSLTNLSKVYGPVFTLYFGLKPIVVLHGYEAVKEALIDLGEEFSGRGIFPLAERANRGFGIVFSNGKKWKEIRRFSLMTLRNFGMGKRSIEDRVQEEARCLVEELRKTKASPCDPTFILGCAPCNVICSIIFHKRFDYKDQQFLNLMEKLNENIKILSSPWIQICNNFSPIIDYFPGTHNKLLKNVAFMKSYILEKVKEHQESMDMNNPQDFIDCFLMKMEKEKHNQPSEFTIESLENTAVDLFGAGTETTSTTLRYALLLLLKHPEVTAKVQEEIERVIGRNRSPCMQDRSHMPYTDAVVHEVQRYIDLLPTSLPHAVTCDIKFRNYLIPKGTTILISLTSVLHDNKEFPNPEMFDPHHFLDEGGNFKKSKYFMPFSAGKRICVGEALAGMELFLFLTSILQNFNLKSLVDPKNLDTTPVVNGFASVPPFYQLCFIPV
Sequence of Metabotropic glutamate receptor 4 (Q14833 whole entry): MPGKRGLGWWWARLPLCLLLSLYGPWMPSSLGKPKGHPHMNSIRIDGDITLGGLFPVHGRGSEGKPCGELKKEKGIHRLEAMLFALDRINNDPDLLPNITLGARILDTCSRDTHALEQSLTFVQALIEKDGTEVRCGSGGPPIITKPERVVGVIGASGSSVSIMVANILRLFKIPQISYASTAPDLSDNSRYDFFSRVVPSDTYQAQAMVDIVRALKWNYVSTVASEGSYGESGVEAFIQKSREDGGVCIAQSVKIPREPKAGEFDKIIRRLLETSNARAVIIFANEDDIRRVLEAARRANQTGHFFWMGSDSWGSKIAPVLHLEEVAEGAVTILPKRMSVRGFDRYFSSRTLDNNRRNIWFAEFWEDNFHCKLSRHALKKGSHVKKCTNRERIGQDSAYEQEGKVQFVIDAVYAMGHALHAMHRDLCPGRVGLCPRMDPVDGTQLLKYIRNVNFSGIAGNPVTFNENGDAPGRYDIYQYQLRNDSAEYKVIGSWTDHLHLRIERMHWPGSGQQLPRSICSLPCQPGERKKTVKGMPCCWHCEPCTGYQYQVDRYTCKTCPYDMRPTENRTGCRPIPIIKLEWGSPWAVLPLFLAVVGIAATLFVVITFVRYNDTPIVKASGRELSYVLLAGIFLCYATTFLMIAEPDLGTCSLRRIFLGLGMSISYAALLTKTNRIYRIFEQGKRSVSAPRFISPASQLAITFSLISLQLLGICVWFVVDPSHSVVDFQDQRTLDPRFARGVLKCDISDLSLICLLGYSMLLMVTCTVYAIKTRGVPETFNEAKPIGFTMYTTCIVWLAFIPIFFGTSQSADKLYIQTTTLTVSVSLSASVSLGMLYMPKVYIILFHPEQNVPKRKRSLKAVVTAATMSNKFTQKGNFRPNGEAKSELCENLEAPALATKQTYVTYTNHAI

For `Cc1ccoc1C(=O)Nc1ccc(N2C(=O)Cc3ccccc3C2=O)c(Cl)c1`, the “inhibition (INH)” value in series [1] (human), in series [3] (human), in [9] (human) and in series [10] (human) was “Not Active” each time. Further, the Stability entry in [2] and in series [5] was “Unstable” in each case. Moreover, the CLhep predicted is 54 mL/min/kg in series [4] and 13.5 mL/min/kg in series [7]. Further, the figures for the EC50 in [6] (read-out: EC50) and in [6] (read-out: pEC50 (converted)) were 242 nM and 224 nM, respectively. Further, the %max in series [8] was 105%.
Consider `Cc1ccoc1C(=O)Nc1ccc(N2Cc3c(Cl)cccc3C2=O)c(Cl)c1`, for which, in series [11], the Druguptake/dose is listed as 269 nM. Also, the BPR in series [12] amounted to 1.36. The IC50 in series [1], in [3], in [9] and in [10] was above 30000 nM each time. Besides, the fraction unbound in [13] and in series [16] was below 0.01 throughout. The same compound registered a PPB in [14] above 99%. In series [15], the t1/2 stood at 1.55 h. The Stability entry in series [17] and in series [18] was “Stable” throughout. The EC50 in [6] (read-out: EC50) is 211 nM; in [20], above 10000 nM. The compound further returned a Cp/dose in [19] of 193 nM. The %max in series [8] came to 88%. Moreover, the MRT in [21] is 5.03 h. Also, in [22], the Vd was 3.36 L/kg.

What is called IC50 is the concentration that gives 50% inhibition. Low readings indicate inhibition by little substance, high ones a need for much substance. The MRT is the average time that molecules of a dose stay in the body. As a reminder, the Vd is a proportionality between amount in the body and measured concentration, not a real space. Low readings indicate little distribution into tissue, high ones wide distribution into tissue.

The record behind these values is ChEMBL document CHEMBL3785002, “Lead optimization of the VU0486321 series of mGlu1 PAMs. Part 3. Engineering plasma stability by discovery and optimization of isoindolinone analogs” (Bioorg Med Chem Lett, 2016).
